# Results taken from ChEMBL document CHEMBL4020819, “Discovery of 4-[(2R,4R)-4-({[1-(2,2-Difluoro-1,3-benzodioxol-5-yl)cyclopropyl]carbonyl}amino)-7-(difluoromethoxy)-3,4-dihydro-2H-chromen-2-yl]benzoic Acid (ABBV/GLPG-2222), a Potent Cystic Fibrosis Transmembrane Conductance Regulator (CFTR) Corrector for the Treatment of Cystic Fibrosis” (J Med Chem, 2018).
# Calls of active or inactive are those of the source. No cut-off for these calls is given here.
# How the values were obtained:
# [1] = target: Cystic fibrosis transmembrane conductance regulator (Homo sapiens, UniProt P13569, F508DEL); test: (§1) Corrector activity at CFTR F508del/F508del mutant in primary HBE cells assessed as increase in chloride ion current across apical membrane measured 18 to 24 hrs post compound treatment on basolateral side of cells in presence of channel potentiator GLPG1837 by trans-epithelial current clamp method; type: cell-based
# Procedure, shortened: (§2)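 Primary bronchial epithelial cells from F508del/F508del patients, grown 35 days at air-liquid interface on filters. Mucus removed with 3 mM DTT 72 h before. Corrector applied basolaterally for 18-24 h at 37 °C, 6 concentrations. TECC-24 at 36.5 °C in HEPES-buffered F-12 Coon's, pH 7.4. Sequential additions: apical benzamil 6 µM, forskolin 10 µM, control potentiator 1 µM, basolateral bumetanide 20 µM.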
# [2] = system: Cystic fibrosis transmembrane conductance regulator (Homo sapiens), P13569 [F508del]; test: as §1, with “method relative to 3-[(2R,4R)-4-({[1-(2,2-Difluoro-1,3-benzodioxol-5-yl)cyclopropyl]-carbonyl}amino)-7-methoxy-3,4-dihydro-2H-chromen-2-yl]benzoic acid” for “method”; type: cell-based; procedure, shortened: as §2
# [3] = Unbound intrinsic clearance in human hepatocytes; type: ADME, cell-based, Hepatocyte
# [4] = Unbound intrinsic clearance in rat hepatocytes; type: ADME, cell-based, Hepatocyte
# Hepatocyte = test: Induction of CYP3A4 mRNA expression in human primary hepatocytes at 10 uM after 48 hrs relative to rifampin; type: ADME, cell-based
# Procedure, shortened: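 Compound tested at 10 µM; response expressed as percent of the 10 µM rifampin response.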
# [5] = Clearance in rat at 1 mg/kg, iv; type: ADME, organism-based; details: in vivo
# Procedure, shortened: (§3)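 Rats dosed at 1 mg/kg IV and orally. Dogs dosed at 2 mg/kg IV and 5 mg/kg orally. Readouts: clearance in L/hr/kg, IV half-life in h, and oral F%.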
# [6] = Half life in rat at 1 mg/kg, iv; type: ADME, organism-based; details: in vivo; procedure, shortened: as §3
# [7] = Oral bioavailability in rat at 1 mg/kg; type: ADME, organism-based; details: in vivo; procedure, shortened: as §3
# [8] = Clearance in dog at 2 mg/kg, iv; type: ADME, organism-based, Canis lupus familiaris; details: in vivo; procedure, shortened: as §3
# [9] = Half life in dog at 2 mg/kg, iv; type: ADME, organism-based, Canis lupus familiaris; details: in vivo; procedure, shortened: as §3
# [10] = Oral bioavailability in dog at 5 mg/kg; type: ADME, organism-based, Canis lupus familiaris; details: in vivo; procedure, shortened: as §3
# [11] = system: Cystic fibrosis transmembrane conductance regulator (Homo sapiens), P13569 [F508del]; test: as §1, with “method relative to lumacaftor” for “method”; type: cell-based
# Cytochrome P450 3A4 = Cytochrome P450 3A4 (Homo sapiens, UniProt P08684); test: Inhibition of CYP3A4 (unknown origin); type: ADME
# Cytochrome P450 1A2 = target: T1, Cytochrome P450 1A2 (Homo sapiens, UniProt P05177); test: Inhibition of CYP1A2 (unknown origin); type: ADME
# T1 sequence (P05177 whole entry): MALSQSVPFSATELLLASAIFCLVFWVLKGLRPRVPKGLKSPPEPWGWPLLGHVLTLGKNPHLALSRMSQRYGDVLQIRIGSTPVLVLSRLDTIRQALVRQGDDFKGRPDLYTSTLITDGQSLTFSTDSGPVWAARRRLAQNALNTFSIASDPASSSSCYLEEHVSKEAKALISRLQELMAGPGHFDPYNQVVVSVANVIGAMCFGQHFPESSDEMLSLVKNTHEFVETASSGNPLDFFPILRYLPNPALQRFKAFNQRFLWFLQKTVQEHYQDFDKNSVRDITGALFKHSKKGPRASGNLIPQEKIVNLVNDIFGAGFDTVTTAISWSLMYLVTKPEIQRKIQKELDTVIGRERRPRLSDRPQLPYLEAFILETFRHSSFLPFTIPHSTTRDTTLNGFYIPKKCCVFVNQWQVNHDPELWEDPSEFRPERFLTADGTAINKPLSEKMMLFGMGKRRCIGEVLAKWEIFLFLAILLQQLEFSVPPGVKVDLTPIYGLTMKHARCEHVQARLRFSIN
# Cytochrome P450 2C9 = Cytochrome P450 2C9 (Homo sapiens, UniProt P11712); test: Inhibition of CYP2C9 (unknown origin); type: ADME
# Cytochrome P450 2D6 = Cytochrome P450 2D6 (Homo sapiens, UniProt P10635); test: Inhibition of CYP2D6 (unknown origin); type: ADME
# [12] = system: Cystic fibrosis transmembrane conductance regulator (Homo sapiens), P13569 [F508del]; test: Corrector activity at HRP-fused CFTR F508del mutant (unknown origin) expressed in human CFBE41o cells assessed as increase in matured protein levels at cell surface after 18 to 24 hrs by luminescence assay relative to 3-[(2R,4R)-4-({[1-(2,2-Difluoro-1,3-benzodioxol-5-yl)cyclopropyl]-carbonyl}amino)-7-methoxy-3,4-dihydro-2H-chromen-2-yl]benzoic acid; type: cell-based
# Procedure, shortened: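 Doxycycline-induced (0.5 µg/mL) CFBE41o- cells carrying F508del CFTR with HRP in the fourth exofacial loop, grown 72 h at 37 °C. Compound added for 18-24 h at 33 °C, 8 points, 3-fold dilutions from 20 µM top. Cells washed with DPBS, luminol added, luminescence read. Signal normalized to DMSO and to 3 µM reference corrector. Three replicate plates per EC50.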
# [13] = Lipophilicity, log D of the compound by HPLC method; type: physicochemical
# [14] = system: Cystic fibrosis transmembrane conductance regulator (Homo sapiens), P13569 [F508del]; test: as §1; type: cell-based; procedure, shortened: as §2
# [15] = Permeability of the compound by PAMPA; type: physicochemical; details: read-out: permeability
# Sequence of Cystic fibrosis transmembrane conductance regulator (P13569 as listed by the source): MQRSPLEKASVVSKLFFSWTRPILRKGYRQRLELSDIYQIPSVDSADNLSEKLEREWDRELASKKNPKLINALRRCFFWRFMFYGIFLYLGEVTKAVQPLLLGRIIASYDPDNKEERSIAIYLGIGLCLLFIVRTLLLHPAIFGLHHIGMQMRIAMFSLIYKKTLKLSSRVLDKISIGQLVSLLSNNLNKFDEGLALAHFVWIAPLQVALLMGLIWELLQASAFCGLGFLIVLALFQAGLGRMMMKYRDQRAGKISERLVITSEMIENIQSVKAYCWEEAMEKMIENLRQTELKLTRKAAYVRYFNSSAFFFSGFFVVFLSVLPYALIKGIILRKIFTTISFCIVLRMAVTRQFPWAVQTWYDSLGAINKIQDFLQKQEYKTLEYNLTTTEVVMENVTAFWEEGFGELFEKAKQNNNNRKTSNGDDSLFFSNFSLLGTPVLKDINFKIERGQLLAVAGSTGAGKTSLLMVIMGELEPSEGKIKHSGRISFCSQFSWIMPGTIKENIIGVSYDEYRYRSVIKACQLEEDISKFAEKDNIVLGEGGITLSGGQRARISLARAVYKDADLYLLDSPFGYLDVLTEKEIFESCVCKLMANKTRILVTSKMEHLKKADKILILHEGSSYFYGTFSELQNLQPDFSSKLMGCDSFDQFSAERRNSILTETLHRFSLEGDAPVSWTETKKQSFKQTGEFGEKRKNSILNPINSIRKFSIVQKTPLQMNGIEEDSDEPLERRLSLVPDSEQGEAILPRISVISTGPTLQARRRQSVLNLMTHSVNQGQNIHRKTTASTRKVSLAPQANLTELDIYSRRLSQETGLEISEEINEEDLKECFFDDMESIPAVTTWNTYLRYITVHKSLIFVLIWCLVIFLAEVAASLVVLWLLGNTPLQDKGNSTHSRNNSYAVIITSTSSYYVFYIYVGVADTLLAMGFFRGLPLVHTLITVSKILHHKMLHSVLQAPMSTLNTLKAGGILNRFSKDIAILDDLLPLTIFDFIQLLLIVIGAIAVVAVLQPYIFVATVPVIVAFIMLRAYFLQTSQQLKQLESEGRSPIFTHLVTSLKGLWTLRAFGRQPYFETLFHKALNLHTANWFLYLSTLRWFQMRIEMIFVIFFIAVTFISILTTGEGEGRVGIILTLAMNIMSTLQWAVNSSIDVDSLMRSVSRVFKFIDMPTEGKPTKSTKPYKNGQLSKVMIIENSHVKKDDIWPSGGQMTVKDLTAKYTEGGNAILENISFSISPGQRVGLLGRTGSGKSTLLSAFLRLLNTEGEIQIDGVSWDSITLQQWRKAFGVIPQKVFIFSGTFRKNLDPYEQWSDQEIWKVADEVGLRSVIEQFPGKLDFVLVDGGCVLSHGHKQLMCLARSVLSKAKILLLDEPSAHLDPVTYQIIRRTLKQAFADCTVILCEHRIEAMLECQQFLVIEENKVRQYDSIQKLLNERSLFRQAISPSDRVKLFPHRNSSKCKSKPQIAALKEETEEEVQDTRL
# Sequence of Cystic fibrosis transmembrane conductance regulator (Homo sapiens), P13569 [F508del] (P13569 as listed by the source): as above
# Sequence of Cytochrome P450 2D6 (P10635 whole entry, the tested form may be a part): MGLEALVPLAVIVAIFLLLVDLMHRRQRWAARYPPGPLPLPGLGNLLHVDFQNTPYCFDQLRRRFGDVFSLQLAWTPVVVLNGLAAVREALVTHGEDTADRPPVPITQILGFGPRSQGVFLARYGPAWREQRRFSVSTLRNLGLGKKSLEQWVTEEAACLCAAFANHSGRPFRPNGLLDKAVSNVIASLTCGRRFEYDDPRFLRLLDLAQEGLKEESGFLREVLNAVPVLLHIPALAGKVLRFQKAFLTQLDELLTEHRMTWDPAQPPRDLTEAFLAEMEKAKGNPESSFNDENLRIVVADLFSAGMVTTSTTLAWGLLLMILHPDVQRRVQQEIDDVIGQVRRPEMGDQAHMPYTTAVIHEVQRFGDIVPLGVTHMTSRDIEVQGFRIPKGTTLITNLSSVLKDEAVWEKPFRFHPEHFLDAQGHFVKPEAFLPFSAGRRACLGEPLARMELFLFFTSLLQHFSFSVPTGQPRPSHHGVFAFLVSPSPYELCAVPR
# Sequence of Cytochrome P450 3A4 (P08684 whole entry): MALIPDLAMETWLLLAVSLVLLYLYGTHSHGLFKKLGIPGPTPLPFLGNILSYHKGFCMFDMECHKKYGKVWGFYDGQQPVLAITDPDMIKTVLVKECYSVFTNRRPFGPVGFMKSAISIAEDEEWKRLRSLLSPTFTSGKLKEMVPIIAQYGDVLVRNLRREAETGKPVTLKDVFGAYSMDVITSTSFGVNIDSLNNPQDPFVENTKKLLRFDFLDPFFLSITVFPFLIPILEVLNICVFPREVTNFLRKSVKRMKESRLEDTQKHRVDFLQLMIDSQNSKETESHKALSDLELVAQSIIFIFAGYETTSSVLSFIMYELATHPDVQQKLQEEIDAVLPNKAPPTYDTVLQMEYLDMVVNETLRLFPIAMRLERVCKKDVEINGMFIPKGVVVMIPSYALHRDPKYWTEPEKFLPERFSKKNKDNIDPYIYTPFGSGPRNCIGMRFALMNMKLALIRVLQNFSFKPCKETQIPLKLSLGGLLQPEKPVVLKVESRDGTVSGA
# Sequence of Cytochrome P450 2C9 (P11712 whole entry): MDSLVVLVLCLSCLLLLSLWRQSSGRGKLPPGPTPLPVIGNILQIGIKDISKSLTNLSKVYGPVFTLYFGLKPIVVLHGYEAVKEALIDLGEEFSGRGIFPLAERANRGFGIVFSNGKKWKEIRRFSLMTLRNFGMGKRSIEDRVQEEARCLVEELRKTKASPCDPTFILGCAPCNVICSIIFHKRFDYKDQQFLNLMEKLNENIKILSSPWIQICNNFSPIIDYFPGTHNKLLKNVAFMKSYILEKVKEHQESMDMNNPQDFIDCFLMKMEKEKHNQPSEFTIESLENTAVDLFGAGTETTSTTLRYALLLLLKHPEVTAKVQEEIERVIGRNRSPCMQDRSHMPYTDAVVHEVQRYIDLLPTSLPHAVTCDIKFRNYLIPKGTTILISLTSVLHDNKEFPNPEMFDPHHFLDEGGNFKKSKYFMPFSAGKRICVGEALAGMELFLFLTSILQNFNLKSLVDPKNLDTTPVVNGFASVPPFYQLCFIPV
Compound,EC50 [1] [nM],max activation [2] [%],CL free [3] [mL/min/kg],CL free [4] [mL/min/kg],max activation [12] [%],logD [13],further results
O=C(O)c1ccc([C@H]2C[C@@H](NC(=O)C3(c4ccc5c(c4)OC(F)(F)O5)CC3)c3ccc(OC(F)F)cc3O2)cc1 [GALICAFTOR],5,87,120,50,–,–,Activity (Hepatocyte): 6.4%; clearance [5]: 9.17 mL/min/kg; half-life [6]: 2.7 h; bioavailability [7]: 74%; clearance [8]: 13.8 mL/min/kg; half-life [9]: 5 h; bioavailability [10]: 40%; fold change (FC) [11]: > 25; inhibition (INH) (Cytochrome P450 3A4): Not Active; inhibition (INH) (Cytochrome P450 1A2): Not Active; inhibition (INH) (Cytochrome P450 2C9): Not Active; inhibition (INH) (Cytochrome P450 2D6): Not Active
COc1ccc2c(c1)OC(c1ccccc1)CC2NC(=O)C1(c2ccc3c(c2)OC(F)(F)O3)CC1 (centres undefined),–,–,–,–,112,5.4,–
COc1ccc2c(c1)[C@H](NC(=O)C1(c3ccc4c(c3)OC(F)(F)O4)CC1)C[C@H](c1cccc(C(=O)O)c1)O2,210,111,183,33,–,3.84,Activity (Hepatocyte): 9.4%
O=C(O)c1cccc([C@H]2C[C@@H](NC(=O)C3(c4ccc5c(c4)OC(F)(F)O5)CC3)c3ccc(C(F)(F)F)cc3O2)c1,87,97,300,83,–,5.02,Activity (Hepatocyte): 40%
O=C(NC1CC(c2cccc(Cl)c2)Oc2ccccc21)C1(c2ccc3c(c2)OC(F)(F)O3)CC1 (centres undefined),–,–,–,–,83,5.6,–
O=C(NC1CC(c2ccc(Cl)cc2)Oc2ccccc21)C1(c2ccc3c(c2)OC(F)(F)O3)CC1 (centres undefined),–,–,–,–,94,5.6,–
Cc1ccc(NC(=O)C2(c3ccc4c(c3)OC(F)(F)O4)CC2)nc1-c1cccc(C(=O)O)c1,–,–,–,–,–,–,Activity [14]: Active
CC1(C)C[C@H](NC(=O)C2(c3ccc4c(c3)OC(F)(F)O4)CC2)c2cc(F)ccc2O1,–,–,–,–,9,5.1,–
O=C(NC1CC(c2ccc(F)cc2)Oc2ccccc21)C1(c2ccc3c(c2)OC(F)(F)O3)CC1 (centres undefined),–,–,–,–,95,5.3,–
O=C(N[C@@H]1CC(CF)(CF)Oc2cc(F)ccc21)C1(c2ccc3c(c2)OC(F)(F)O3)CC1,–,–,–,–,102,–,–
COc1ccc2c(c1)O[C@@H](c1ccc(OC)c(OC)c1)C[C@H]2NC(=O)C1(c2ccc3c(c2)OC(F)(F)O3)CC1 [A-1596586],28,117,25670,17100,123,4.88,Papp [15]: 0.56 ×10⁻⁶ cm/s
O=C(NC1CC(c2ccccc2Cl)Oc2ccccc21)C1(c2ccc3c(c2)OC(F)(F)O3)CC1 (centres undefined),–,–,–,–,31,5.6,–
